From ChEMBL document CHEMBL1821643, “Oleanane-type triterpenoids from the leaves and twigs of Fatsia polycarpa” (J Nat Prod, 2011)
Values after ≈ are worked out from the molar mass of the structure shown. Active and inactive are the calls of the source. No cut-off for these calls is given here.

Columns and labels:
Hepatitis B virus [1] = test: Antiviral activity against Hepatitis B virus infected in human HepG2(2.2.15) cells assessed as reduction of HBeAg secretion by enzyme immunoassay; format: functional, organism-based
Procedure, shortened: (§1)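 HepG2 2.2.15 cells grown in modified Eagle's medium with 10% FBS, no antibiotics, 37 °C, 5% CO2. Confluent cultures treated at nontoxic concentrations in medium with 2% FBS, renewed every 3 days. Medium collected at day 6; HBsAg and HBeAg measured by enzyme immunoassay. Values relative to 0.1% DMSO control. IFN-alpha as positive control.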

AGS = test: Cytotoxicity against human AGS cells; format: functional, cell-based
[2] = system: Salmonella enterica subsp. enterica; test: Antimicrobial activity against Salmonella enterica ATCC 13311 after 24 hrs by broth microdilution method; format: functional, organism-based
Procedure, shortened: (§2)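 MIC by broth microdilution per CLSI guidelines. Strains grown on nutrient agar at 37 °C for 24 h. Inoculum prepared in normal saline against a 0.5 McFarland standard, final density 5 × 10^5 cfu/mL. Compounds dissolved in DMSO, then nutrient broth. 2-fold serial dilutions from 128 down to 0.25 μg/mL. Ampicillin column as positive control.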

Helicobacter pylori = test: Antimicrobial activity against Helicobacter pylori ATCC 700392; format: functional
Hepatitis B virus [3] = test: Antiviral activity against Hepatitis B virus infected in human HepG2(2.2.15) cells assessed as reduction of HBsAg secretion by enzyme immunoassay; format: functional, organism-based; procedure, shortened: as §1
Enterococcus faecalis = test: Antimicrobial activity against Enterococcus faecalis ATCC 29212 after 24 hrs by broth microdilution method; format: functional, organism-based; procedure, shortened: as §2
[4] = Cytotoxicity against human HepG2(2.2.15) cells after 3 days by MTS assay; format: functional, cell-based; conditions: HepG2 2.2.15, 72 h
Procedure, shortened: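 HepG2 2.2.15 cells exposed for 3 days to 2-fold serial dilutions, 1.25–40 μg/mL. Viability read by MTS assay, in triplicate. Expressed as percentage of untreated control. Fluorouracil as positive control.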

Listeria monocytogenes = test: Antimicrobial activity against Listeria monocytogenes ATCC 7644 after 24 hrs by broth microdilution method; format: functional, organism-based; procedure, shortened: as §2
Escherichia coli = test: Antimicrobial activity against Escherichia coli ATCC 35150 after 24 hrs by broth microdilution method
Pseudomonas aeruginosa = test: Antimicrobial activity against Pseudomonas aeruginosa ATCC 27853 after 24 hrs by broth microdilution method; format: functional, organism-based; procedure, shortened: as §2
Bacillus cereus = test: Antimicrobial activity against Bacillus cereus ATCC 9139 after 24 hrs by broth microdilution method; format: functional; conditions: ATCC 9139, 24 h; procedure, shortened: as §2
Staphylococcus aureus = test: Antimicrobial activity against Staphylococcus aureus ATCC 29213 after 24 hrs by broth microdilution method; format: functional; conditions: ATCC 29213, 24 h; procedure, shortened: as §2

| Compound | inhibition (Hepatitis B virus [1]) | IC50 (AGS) [µM] | MIC [2] | MBC (Helicobacter pylori) [µg/mL] | inhibition (Hepatitis B virus [3]) | MIC (Enterococcus faecalis) | IC50 [4] [µM] | MIC (Listeria monocytogenes) | MIC (Escherichia coli) | MIC (Pseudomonas aeruginosa) | MIC (Bacillus cereus) [µg/mL] | MIC (Staphylococcus aureus) [µg/mL] |
| --- | --- | --- | --- | --- | --- | --- | --- | --- | --- | --- | --- | --- |
| CC1(C)CC[C@]2(C(=O)O)CC[C@]3(C)C(=C2C1)C=C[C@@H]1[C@@]2(C)CC[C@H](OS(=O)(=O)O)C(C)(C)[C@@H]2CC[C@]13C [FATSICARPAIN B] | inactive | > 50 | inactive | 128 (≈ 239 µM) | inactive | inactive | > 50 | inactive | inactive | inactive | – | – |
| CC1(C)C=C2[C@H]3C[C@@H](O)[C@@H]4[C@@]5(C)CC[C@@H](O)C(C)(C)[C@@H]5CC[C@@]4(C)[C@]3(C)CC[C@@]2(C(=O)O)CC1 [FATSICARPAIN E] | inactive | 47.6 | inactive | 128 (≈ 271 µM) | inactive | inactive | > 50 | inactive | inactive | inactive | 64 (≈ 135 µM) | – |
| CO[C@@H]1C=C2[C@@H]3CC(C)(C)CC[C@]3(C(=O)O)CC[C@@]2(C)[C@]2(C)CC[C@H]3C(C)(C)[C@H](O)CC[C@]3(C)[C@@H]12 [FATSICARPAIN F] | inactive | > 50 | inactive | 64 (≈ 131 µM) | inactive | inactive | 23.9 | inactive | inactive | inactive | 2 (≈ 4.11 µM) | – |
| CC1(C)CC[C@]2(C(=O)O)CC[C@]3(C)C(=C2C1)C=C[C@@H]1[C@@]2(C)CC[C@@H](O)[C@@](C)(CO)[C@@H]2CC[C@]13C [FATSICARPAIN A] | inactive | 10.1 | inactive | 64 (≈ 136 µM) | inactive | inactive | 18.9 | inactive | inactive | inactive | 32 (≈ 68 µM) | – |
| CC1(C)CC[C@]2(C(=O)O)CC[C@]3(C)C(=CC=C4[C@@]5(C)CC[C@@H](O)C(C)(C)[C@@H]5CC[C@]43C)[C@@H]2C1 [FATSICARPAIN D] | inactive | 42.8 | inactive | 64 (≈ 141 µM) | inactive | inactive | 28.8 | inactive | inactive | inactive | 8 (≈ 17.6 µM) | – |
| CC1(C)CC[C@]2(C(=O)O)CC[C@]3(C)C(=C2C1)C=C[C@@H]1[C@@]2(C)CC[C@@H](O)[C@@](C)(C=O)[C@@H]2CC[C@]13C [FATSICARPAIN C] | inactive | > 50 | inactive | 64 (≈ 137 µM) | inactive | inactive | 16.7 | inactive | inactive | inactive | 32 (≈ 68.3 µM) | 64 (≈ 137 µM) |
| CC1(C)CC[C@@]23CC[C@]4(C)[C@@](C=C[C@@H]5[C@@]6(C)CC[C@@H](O)C(C)(C)[C@@H]6CC[C@]54C)(OC2=O)[C@@H]3C1 | inactive | 9 | inactive | > 128 | inactive | inactive | > 50 | inactive | inactive | inactive | – | – |
| CC1(C)CC[C@@]23CC[C@]4(C)[C@@](C=C[C@@H]5[C@@]6(C)CC[C@@H](O)[C@@](C)(CO)[C@@H]6CC[C@]54C)(OC2=O)[C@@H]3C1 [FATSICARPAIN G] | inactive | 33.2 | inactive | 64 (≈ 136 µM) | inactive | inactive | 29.2 | inactive | inactive | inactive | – | – |
| CC1(C)CC[C@]2(C(=O)O)CC[C@]3(C)C(=C2C1)C=C[C@@H]1[C@@]2(C)CC[C@@H](O)C(C)(C)[C@@H]2CC[C@]13C | inactive | > 50 | inactive | 128 (≈ 282 µM) | inactive | inactive | > 50 | inactive | inactive | inactive | – | – |
